Assay results: ChEMBL document CHEMBL1125725, “Potential antitumor agents. 61. Structure-activity relationships for in vivo colon 38 activity among disubstituted 9-oxo-9H-xanthene-4-acetic acids” (1991)

Legend:
Mus musculus [1] = assay: Minimum dose required when administered intraperitoneally in mice as the sodium salt in water in a single dose.; assay type: functional
Outline: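 The minimum dose giving the cited necrosis level in sc colon 38 tumors (4-8 mm) in BDF1 mice. It was taken from a full dose profile at 1.5-fold intervals, given as a single ip dose of the sodium salt in water. The ceiling was 750 mg/kg or the maximum tolerated dose, defined as the highest dose causing no deaths in 24 h. Tumor histology was read at 24 h.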

MC-38 = assay: Antitumor activity against the subcutaneously implanted C38 colon tumor in mice.; assay type: functional, Mus musculus; set-up: concentration or dose not given beside the values
Outline: (§1)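 Colon 38 fragments were implanted sc in BDF1 mice and grown to 4-8 mm diameter. Each mouse then got a single ip dose of the sodium salt in water, with light excluded. Doses rose in 1.5-fold steps up to 750 mg/kg or the maximum tolerated dose. Tumors were removed 24 h later, formalin-fixed, and sections were stained with hematoxylin/eosin. Necrosis was scored: ++ >90%, + 50-90%, − <50%. Groups of five mice, with 2-3 independent determinations per dose.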

Mus musculus [2] = assay: Compound was evaluated in vivo, for antitumor activity, against the subcutaneously implanted C38 colon tumor in mice; 50-90%
Mus musculus [3] = assay: Compound was evaluated in vivo, for antitumor activity, against the subcutaneously implanted C38 colon tumor in mice; 50-90%; assay type: functional; outline: as §1

Row | Structure (SMILES) | minimum dose giving tumor necrosis (Mus musculus [1]) [mg/kg] | Activity (MC-38) [%] | Activity (Mus musculus [2]) [%] | Activity (Mus musculus [3]) [%]
1 | Cc1c(F)ccc2c(=O)c3cccc(CC(=O)O)c3oc12 | 45 | >90 |  | 
2 | Cc1cccc2c(=O)c3cccc(CC(=O)O)c3oc12 | 30 | >90 |  | 
3 | O=C(O)Cc1cccc2c(=O)cc(-c3ccccc3)oc12 [MITOFLAXONE] | 330 | >90 |  | 
4 | O=C(O)Cc1cccc2c(=O)c3ccc4ccccc4c3oc12 | 65 | >90 |  | 
5 | O=C(O)Cc1cccc2c(=O)c3cccc(Cl)c3oc12 | 150 | 90 |  | 
6 | Cc1ccc2c(=O)c3cccc(CC(=O)O)c3oc2c1Cl | 100 | >90 |  | 
7 | Cc1cccc2c(=O)c3c(C)ccc(CC(=O)O)c3oc12 | 65 | >90 |  | 
8 | Cc1cc(CC(=O)O)c2oc3c(C)cccc3c(=O)c2c1 | 220 | >90 |  | 
9 | Cc1c(Br)ccc2c(=O)c3cccc(CC(=O)O)c3oc12 | 45 | >90 |  | 
10 | Cc1ccc2c(=O)c3cccc(C)c3oc2c1CC(=O)O | 45 | >90 |  | 
11 | O=C(O)Cc1cccc2c(=O)c3ccccc3oc12 | 220 | >90 |  | 
12 | Cc1c(Cl)ccc2c(=O)c3cccc(CC(=O)O)c3oc12 | 30 | >90 |  | 
13 | COc1ccc2c(=O)c3cccc(CC(=O)O)c3oc2c1C | 30 | >90 |  | 
14 | Cc1ccc2c(=O)c3cccc(CC(=O)O)c3oc2c1C [VADIMEZAN] | 30 | >90 |  | 
15 | O=C(O)Cc1cccc2c(=O)c3ccc4c(c3oc12)CCC4 | 45 | >90 |  | 
16 | O=C(O)Cc1cccc2c(=O)c3ccc(Cl)c(Cl)c3oc12 | 100 |  | 50 | 
17 | O=C(O)Cc1cccc2c(=O)c3cc4ccccc4cc3oc12 | 330 |  |  | 50
18 | Cc1c(N(C)C)ccc2c(=O)c3cccc(CC(=O)O)c3oc12 | 45 |  |  | 
